Rows were chosen to be rich in hits. Some 5.1% of all compounds tested hit in one or more screens of this group.
NF-kB neuron act – raises NF-kB expression in human neuronal cells | fold change at 12.5 µM | NF-kB reporter expression; hits give high values | 190,000 tested, 1.6% active; in the data active means fold change above about 3.3
APP 5'UTR act – activates APP 5'UTR luciferase reporter. activation, % at 2 µM. AID 1276. 190,000 tested, 1% active. SH-SY5Y APP 5'UTR luciferase reporter, luminescence; zero percent = DMSO vehicle wells;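 active means activation above a set limit, based on mean plus 3 SD of controls, cut at about 140% in these data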
STAT3 act-1 – activators of IL-6 induced STAT3 signaling | AID 871 | U3A cells, IL-6 STAT3-luciferase reporter, luminescence; 100% = signal with IL-6 EC80 alone | 190,000 tested, 0.91% active | activation (% of control), % at 5.6 µM;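 active means activation above the screen-wide mean of compound activation plus 3 SD, cut at about 130% in these data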;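 further: 0% = background luminescence of wells with medium and substrate only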
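system = STAT3-luciferase reporter U3A cells | reagent = IL-6 stimulus at 33 ng/mL final | timing = 1 h compound pre-exposure, 6 h IL-6 stimulation, 37 °C | measured by = luminescence | evaluation = % activation versus median of IL-6-stimulated wells | control set = IL-6-only wells as 100% reference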
STAT3 blocker – inhibitors of IL-6 induced STAT3 signaling; AID 862; 190,000 tested, 0.89% active; inhibition, % at 5.5 µM; U3A cells, IL-6 STAT3-luciferase reporter, luminescence; host cell line lacks STAT1;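 active means inhibition above the mean inhibition across all screened compounds plus 3 SD, cut at about 44% in these data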;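 further: 0% = DMSO only wells and 100% = 100 µM nifuroxazide control wells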
STAT1 blocker – inhibitors of IFN-gamma induced STAT1 signaling; inhibition, % at 5.5 µM; 200,000 tested, 0.35% active; AID 920; NIH 3T3 STAT1-luciferase reporter, luminescence;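 active means inhibition above a set limit, the mean inhibition across all tested compounds plus 3 SD, cut at about 34% in these data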;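 further: 0% = IFN-gamma with DMSO and 100% = IFN-gamma with 300 µM nifuroxazide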
STAT1 act-1 – increases IFN-gamma driven STAT1 reporter signal; 200,000 tested, 2.6% active; NIH 3T3 STAT1-luciferase reporter, luminescence; 100% = IFN-gamma alone, no compound; activation (% of control), % at 5.5 µM; AID 932;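 active means activation above the screen-wide mean activation plus 3 SD, cut at about 130% in these data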;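 further: raw ratio to IFN-gamma control signal so 100% means no change and 0% no light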
STAT3 act-2 – STAT3 activation, confirmation assay | potentiation (% of control), % at 5.7 µM | 1,200 tested, 64% active | shares compounds with STAT3 act-1 | U3A STAT3-luciferase reporter, IL-6 potentiation, luminescence; U3A cells lack STAT1; 100 means same as IL-6 alone;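 active means percent activation of the STAT3 luciferase reporter above a set limit taken from the earlier primary screen, cut at about 130% in these data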;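 further: 0% = background signal of medium plus substrate and 100% = median of IL-6 with DMSO wells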
NFkB act STAT3ct – activates NF-kappaB, counter-screen to STAT3 activators; shares compounds with STAT3 act-1; human cells, NF-kappaB reporter activation; activation (% of control), % at 5.7 µM; 1,200 tested, 11% active; AID 1309; in the data active means activation above about 120%;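 further: reporter induced by TNF-alpha stimulation; 100% = median of stimulated DMSO wells and 0% = no signal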
STAT1 act-2 – STAT1 activation in STAT3 activator counter-screen; NIH 3T3 STAT1-luciferase reporter, IFN-gamma, luminescence; activation (% of control), % at 5.7 µM; shares compounds with STAT3 act-1; 1,200 tested, 13% active;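 active means activation above the solvent-only control well mean plus 3 SD, set per screening run, cut at about 120% in these data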;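 further: 100% = IFN-gamma with DMSO median signal so 100% means no change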
Starred values were filed as active, the others as inactive; . = no result shown.

SMILES | NF-kB neuron act | APP 5'UTR act | STAT3 act-1 | STAT3 blocker | STAT1 blocker | STAT1 act-1 | STAT3 act-2 | NFkB act STAT3ct | STAT1 act-2
Cc1cccc2cc3c(NC(=O)c4ccccn4)nn(C)c3nc12 | 0.64 | 4.8 | 156.2* | -58.3 | 9.4 | 91.4 | 140.0* | 107.3 | 90.7
c1ccc(CCn2nnnc2C(c2cccnc2)N2CCOCC2)cc1 (stereo not given) | 1.12 | -8.1 | 98.0 | 4.8 | -0.2 | 99.5 | . | . | .
COc1cc(NC(=O)c2ccccc2)c(OC)cc1Cl | 1.01 | 8.5 | 150.3* | -57.5 | -2.8 | 100.4 | 142.8* | 105.8 | 105.0
CC(C)c1nc2oc3ccccc3c(=O)c2c(=O)n1-c1ccccc1 | 1.71 | 18.6 | 158.7* | -73.2 | -3.2 | 102.9 | 131.8 | 103.5 | 113.1
NC(=O)CC[C@@H]1NC(=O)C(Cc2ccc(O)cc2)NC(=O)c2cc([N+](=O)[O-])cc(F)c2NCCC[C@@H](C(N)=O)NC1=O (stereo not given in full) | 1.5 | -9.4 | 99.3 | -2.0 | 4.7 | 95.7 | . | . | .
Cc1nc(NC(=S)NC(=O)c2cccs2)ccc1Br | 2.25 | 67.7 | 148.1* | -48.6 | -1.4 | 101.3 | 173.2* | 109.9 | 114.3
CCOC(=O)c1sc(NC(=O)c2cc(-c3ccc(C)cc3)nc3ccccc23)c(C#N)c1C | 0.5 | 7.2 | 106.0 | -0.7 | -6.6 | 106.0 | . | . | .
CC(NC(=O)COC(=O)c1ccc(N(C)C)cc1)c1ccccc1 (stereo not given) | 0.92 | 2.6 | 97.3 | 10.8 | -9.2 | 107.1 | . | . | .
Cc1ccc(Oc2ccccc2/C=C/C(=O)O)cc1 | 1 | . | 103.7 | 1.3 | 6.0 | 94.6 | . | . | .
Cc1ccc(OCC(=O)c2c[nH]c3ccccc23)c([N+](=O)[O-])n1 | 1.11 | 12.7 | 157.9* | -58.6 | -19.3 | 116.4 | 164.6* | 102.9 | 106.8
CC12CN3CC(C)(CN(C1)C3c1c[nH]c3ccccc13)C2=O (stereo not given) | 1.06 | -2.2 | 96.7 | 8.2 | -4.0 | 102.2 | . | . | .
COc1cccc(-c2nc(CS(=O)CC(=O)NCc3ccccc3Cl)c(C)o2)c1 (stereo not given) | 1.17 | 14.7 | 96.0 | 13.2 | 4.8 | 95.7 | . | . | .
CCCCn1c(N)c(N(CCC(C)C)C(=O)COC(=O)c2ccccc2)c(=O)[nH]c1=O | 0.92 | -4.7 | 143.2* | -53.7 | 10.7 | 88.1 | 147.9* | 96.0 | 89.2
O=C(Nc1ccc(CN2CCCCC2)cc1)Nc1ccc(Br)cc1Cl | 0.97 | 5.3 | 93.1 | 10.7 | 3.3 | 96.8 | . | . | .
COc1cc(CCC(=O)Nc2cccc(S(=O)(=O)N(C)C)c2)cc(OC)c1OC | 0.92 | -14.7 | 96.7 | 6.1 | -3.9 | 103.5 | . | . | .
CCCCOP(=O)(OCCCC)C1(NS(=O)(=O)c2ccccc2)C=CC(=O)c2ccccc21 (stereo not given) | 0.74 | -0.6 | 144.5* | -55.1 | -0.1 | 100.0 | 114.3 | 101.6 | 99.5
Cc1cccc(NC(=S)NCCc2ccccc2)n1 | . | -1.7 | 92.2 | 14.7 | 1.7 | 98.8 | . | . | .
CCS(=O)(=O)Nc1ccc(C2=NN(S(C)(=O)=O)C(c3cccs3)C2)cc1 (stereo not given) | 1.5 | 4.3 | 136.7* | -44.1 | -15.0 | 112.8 | 124.8 | 101.5 | 102.1
O=C1CCCCCCC1Sc1ccccc1[N+](=O)[O-] (stereo not given) | 0.95 | 26.8 | 99.6 | 4.0 | 6.5 | 94.0 | . | . | .
Cc1cccc(NC(=O)c2cc([N+](=O)[O-])ccc2Cl)c1O | 1.19 | 5.0 | 155.4* | -49.1 | 5.8 | 94.8 | 161.9* | 109.9 | 98.2
COc1ccc(Cl)cc1NC(=O)c1[nH]nc(OC)c1[N+](=O)[O-] | 0.83 | -0.9 | 143.8* | -34.8 | 5.5 | 93.4 | 139.7* | 96.0 | 94.8
Cc1ccc(C(=O)N2CCN3C(=O)c4ccccc4C23c2ccccc2)cc1 (stereo not given) | 1.18 | 1.0 | 158.5* | -60.5 | 4.9 | 94.0 | 110.8 | 102.2 | 100.9
NS(=O)(=O)c1ccc(CCNc2nc3c(-c4cccc(F)c4)nnn3c3ccccc23)cc1 | 0.56 | -11.2 | 137.1* | -40.3 | 3.9 | 96.5 | 143.7* | 97.7 | 110.5
N#C/C(=C/c1ccccc1[N+](=O)[O-])c1nc(C2CC2)cs1 | 1.12 | 11.8 | 147.2* | -56.6 | 2.6 | 97.7 | 158.2* | 107.5 | 119.4
CCN(CC)S(=O)(=O)c1cccc(C(=O)NC(Cc2c[nH]c3ccccc23)c2nnc3n2CCCCC3)c1 (stereo not given) | 0.79 | 13.0 | 110.6 | -12.0 | -0.1 | 100.1 | . | . | .
SMILES | NF-kB neuron act | APP 5'UTR act | STAT3 act-1 | STAT3 blocker | STAT1 blocker | STAT1 act-1 | STAT3 act-2 | NFkB act STAT3ct | STAT1 act-2
Cc1ccc(C(=O)NCC(=O)OCC(=O)NCC(F)(F)F)cc1 | 0.93 | 38.0 | 107.3 | -1.4 | -0.3 | 99.0 | . | . | .
COc1cccc(C(=O)NC(=S)Nc2ccccc2N2CCCC2)c1 | 1 | -17.2 | 147.2* | -46.8 | -0.6 | 100.4 | 141.0* | 106.3 | 92.8
Cc1ccnc(NC(=O)CCC(=O)N(CC(=O)NCc2ccccc2)c2ccc3c(c2)OCO3)c1 | 1.25 | -0.6 | 149.0* | -58.3 | 3.0 | 97.2 | 143.8* | 114.4 | 98.4
CCOc1ccc(NC(=O)C(c2ccccn2)N(C(=O)CCl)c2ccc(F)cc2)cc1 (stereo not given) | 1.15 | 11.4 | 122.4 | -21.5 | -7.3 | 106.5 | . | . | .
Cc1cccc(-c2nnn3c2nc(NCCc2ccc(S(N)(=O)=O)cc2)c2ccccc23)c1 | 0.41 | 17.3 | 145.3* | -53.7 | 1.1 | 99.0 | 155.4* | 101.9 | 112.0
COc1cc(C(=O)OCCNC(=O)c2ccncc2)cc(OC)c1OC | 0.93 | 6.6 | 104.7 | -10.9 | 3.1 | 97.2 | . | . | .
Cc1ccc(-n2nc(C)c3c2OC(N)=C(C#N)C3c2cccs2)cc1 (stereo not given) | 0.88 | 2.5 | 142.5* | -42.1 | 11.2 | 90.1 | 156.9* | 109.6 | 94.1
CCOC(=O)C1(CC2CCCCO2)CCN(Cc2cc3ccccc3[nH]2)CC1 (stereo not given) | 1 | 13.9 | 143.8* | -48.7 | 19.2 | 81.2 | 135.8* | 104.2 | 95.1
CC(C)C1NC(=S)N(Cc2ccccc2)C1=O (stereo not given) | 1.24 | -0.5 | 142.0* | -46.5 | -3.0 | 102.7 | 98.0 | 105.3 | 99.4
COc1cc(C(=O)N/N=C(\C)Cc2ccccc2)cc(OC)c1OC | 2.59 | -94.3 | 143.4* | -55.8 | -4.9 | 104.3 | 94.8 | 110.5 | 96.6
Cc1ccccc1OCC(=O)Nc1ccc2c(c1)OCO2 | 1.66 | 26.6 | 90.9 | 12.9 | -11.3 | 110.3 | . | . | .
CS(=O)(=O)Nc1ccc(C2=NN(S(C)(=O)=O)C(c3ccc4nccnc4c3)C2)cc1 (stereo not given) | 1.19 | -1.1 | 87.6 | 19.2 | 0.8 | 98.9 | . | . | .
CN1c2ccsc2C(O)=C(C(=S)Nc2ccc(F)c(Cl)c2)S1(=O)=O | 1.23 | -9.1 | 141.9* | -48.6 | 5.9 | 93.4 | 101.5 | 105.4 | 97.2
CC(C)c1ccc(/C=C/C(=O)N2CCCCCC2)cc1 | 1.89 | 16.1 | 86.3 | 19.1 | -1.0 | 100.9 | . | . | .
Cc1ccc(C(=O)Nc2ccc(C(=O)N/N=C/c3c[nH]c4ccccc34)cc2)cc1 | 0.3 | 0.4 | 147.7* | -50.5 | 5.6 | 95.0 | 122.1 | 96.8 | 97.8
